Data on 1 compound can be found in ChEMBL document CHEMBL4014309, “Development of an Acrylate Derivative Targeting the NLRP3 Inflammasome for the Treatment of Inflammatory Bowel Disease” (J Med Chem, 2017).

The target in data set [1] is NACHT, LRR and PYD domains-containing protein 3 (Mus musculus) (UniProt Q8R4B8). In words: Inhibition of NLRP3 inflammasome in LPS-primed C57BL/6 mouse bone marrow derived macrophages assessed as reduction in ATP-induced pyroptosis at 100 to 250 nM preincubated for 1 hr followed by stimulation with ATP measured after 30 mins by LDH release assay. Put shortly: (§1)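 Bone marrow macrophages from C57BL/6 mice, differentiated with 20% L-cell medium, primed with LPS (1 µg/mL, 3 h). Test agent or vehicle was added for 1 h, then ATP (5 mM, 30 min) or nigericin (10 µM, 30 min). IL-1β in the medium was measured by ELISA. LDH in the medium was measured colorimetrically as % of total cellular LDH.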

For data set [2] the target is unchanged. Put plainly: Inhibition of NLRP3 inflammasome in LPS-primed C57BL/6 mouse bone marrow derived macrophages assessed as reduction in nigericin-induced pyroptosis at 100 to 250 nM preincubated for 1 hr followed by […] measured after 30 mins by LDH release assay. In outline: as §1
Data set [3] has the same target. In words: Inhibition of NLRP3 inflammasome in LPS-primed C57BL/6 mouse bone marrow derived macrophages assessed as reduction in ATP-induced IL-1beta production at 10 to 250 nM preincubated for 1 hr followed by stimulation with ATP measured after 30 mins by ELISA. Put shortly:
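C57BL/6 bone marrow macrophages, differentiated with 20% L-cell medium, were primed with LPS (1 µg/mL, 3 h). They were then exposed to compound or vehicle for 1 h and stimulated with ATP (5 mM, 30 min). IL-1β released into the medium was measured by ELISA.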

For data set [4] the target is unchanged. Put plainly: Inhibition of NLRP3 inflammasome in LPS-primed C57BL/6 mouse bone marrow derived macrophages assessed as reduction in nigericin-induced IL-1beta production at 10 to 250 nM preincubated for 1 hr followed by stimulation with nigericin measured after 30 mins by ELISA. Put shortly:
as §1

For data set [5], the system named is Rattus norvegicus. In words: Antiinflammatory activity in DNBS-induced Sprague-Dawley rat colitis model assessed as body weight recovery at 1 mg/kg/day, ig administered as methylcellulose suspension for 6 days simulatneously with 6 days of DNBS-challenge measured daily during compound dosing. The data set is classed as functional, organism-based. In outline: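 Colitis was induced with intrarectal DNBS (15 mg in 0.25 mL 50% ethanol). Intragastric treatment ran 6 days from the day of induction: 1 mg/kg/day in 1% methylcellulose, or 12.5–50 mg/kg/day in olive oil. Body weight change (g) was recorded at the end of treatment, mean ± SEM, n = 10.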

Data set [6] concerns Rattus norvegicus. Put plainly: Antiinflammatory activity in DNBS-induced Sprague-Dawley rat colitis model assessed as reduction in DNBS-induced spleen weight increase by measuring increase in spleen weight at 1 mg/kg/day, ig administered as methylcellulose suspension for 6 days simulatneously with 6 days of DNBS-challenge measured daily during compound dosing (reference value: 39.3%). In kind it is functional. Further details: scale not given: the % may be the effect or the level left. In outline: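 Spleen weight was used as an index of systemic inflammation. Rats had intrarectal DNBS (15 mg/0.25 mL 50% ethanol) and 6 days of intragastric dosing: 1 mg/kg/day in 1% methylcellulose, or 12.5–50 mg/kg/day in 0.2 mL olive oil. The spleen was weighed at sacrifice and expressed as percent increase versus control, n = 10.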

For data set [7], the system named is Rattus norvegicus. Put plainly: Antiinflammatory activity in DNBS-induced Sprague-Dawley rat colitis model assessed as DNBS-induced macroscopic damage score at 1 mg/kg/day, ig for 6 days simulatneously with 6 days of DNBS-challenge (reference value: 8.6 +/- 0.6). The data set is classed as functional. Put shortly: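 After intrarectal DNBS (15 mg/0.25 mL 50% ethanol), dosing was intragastric for 6 days (0.2 mL olive oil; 1 mg/kg/day dose in 1% methylcellulose). The whole excised colon was scored for macroscopic damage on a 0–6 point scale by two blinded observers. Values are mean ± SEM, n = 10.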

In data set [8] the test system is Rattus norvegicus. Put plainly: Anti-inflammatory activity in DNBS-induced Sprague-Dawley rat colitis model assessed as reduction in DNBS-induced increase in MPO levels in colon at 1 mg/kg/day, ig for 6 days simulatneously with 6 days of DNBS-challenge by ELISA. In kind it is functional, organism-based. In outline:
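DNBS colitis (15 mg intrarectal in 50% ethanol) was treated by the intragastric route for 6 days from induction (1 mg/kg/day in 1% methylcellulose, or 12.5–50 mg/kg/day in olive oil). Colonic samples (30 mg) were taken adjacent and distal to the necrotic area, homogenized, and assayed for MPO by ELISA. Results are ng MPO per mg tissue, mean ± SEM, n = 10.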

The subject of data set [9] is Rattus norvegicus. Put plainly: Anti-inflammatory activity in DNBS-induced Sprague-Dawley rat colitis model assessed as DNBS-induced IL-1beta levels in colon at 1 mg/kg/day, ig for 6 days simulatneously with 6 days of DNBS-challenge by ELISA (reference value: 22.3 +/- 2.9 ng/mg). The data set is classed as functional.
The test system of data set [10] is Rattus norvegicus. In words: Anti-inflammatory activity in DNBS-induced Sprague-Dawley rat colitis model assessed as DNBS-induced TNFalpha levels in colon at 1 mg/kg/day, ig for 6 days simulatneously with 6 days of DNBS-challenge by ELISA (reference value: 5.9 +/- 0.6 pg/mg). The data set is classed as functional.
Data set [11] deals with Rattus norvegicus. Put plainly: Toxicity in Sprague-Dawley rat assessed as body weight loss at 1 mg/kg/day, ig. In kind it is organism-based. The conditions noted are these: in vivo, po. In outline: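 Rats received intrarectal DNBS (15 mg in 0.25 mL 50% ethanol) or none. Dosing was intragastric for 6 days from induction: compound 12.5–50 mg/kg/day in 0.2 mL olive oil, or dexamethasone 1 mg/kg/day in 0.2 mL 1% methylcellulose. Body weight change was recorded at end; n = 10, mean ± SEM.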

The source made the active and inactive calls. The calls are words filed in the database; no cut-off is given here.

NACHT, LRR and PYD domains-containing protein 3 (Mus musculus), sequence (Q8R4B8 whole entry, the tested form may be a part): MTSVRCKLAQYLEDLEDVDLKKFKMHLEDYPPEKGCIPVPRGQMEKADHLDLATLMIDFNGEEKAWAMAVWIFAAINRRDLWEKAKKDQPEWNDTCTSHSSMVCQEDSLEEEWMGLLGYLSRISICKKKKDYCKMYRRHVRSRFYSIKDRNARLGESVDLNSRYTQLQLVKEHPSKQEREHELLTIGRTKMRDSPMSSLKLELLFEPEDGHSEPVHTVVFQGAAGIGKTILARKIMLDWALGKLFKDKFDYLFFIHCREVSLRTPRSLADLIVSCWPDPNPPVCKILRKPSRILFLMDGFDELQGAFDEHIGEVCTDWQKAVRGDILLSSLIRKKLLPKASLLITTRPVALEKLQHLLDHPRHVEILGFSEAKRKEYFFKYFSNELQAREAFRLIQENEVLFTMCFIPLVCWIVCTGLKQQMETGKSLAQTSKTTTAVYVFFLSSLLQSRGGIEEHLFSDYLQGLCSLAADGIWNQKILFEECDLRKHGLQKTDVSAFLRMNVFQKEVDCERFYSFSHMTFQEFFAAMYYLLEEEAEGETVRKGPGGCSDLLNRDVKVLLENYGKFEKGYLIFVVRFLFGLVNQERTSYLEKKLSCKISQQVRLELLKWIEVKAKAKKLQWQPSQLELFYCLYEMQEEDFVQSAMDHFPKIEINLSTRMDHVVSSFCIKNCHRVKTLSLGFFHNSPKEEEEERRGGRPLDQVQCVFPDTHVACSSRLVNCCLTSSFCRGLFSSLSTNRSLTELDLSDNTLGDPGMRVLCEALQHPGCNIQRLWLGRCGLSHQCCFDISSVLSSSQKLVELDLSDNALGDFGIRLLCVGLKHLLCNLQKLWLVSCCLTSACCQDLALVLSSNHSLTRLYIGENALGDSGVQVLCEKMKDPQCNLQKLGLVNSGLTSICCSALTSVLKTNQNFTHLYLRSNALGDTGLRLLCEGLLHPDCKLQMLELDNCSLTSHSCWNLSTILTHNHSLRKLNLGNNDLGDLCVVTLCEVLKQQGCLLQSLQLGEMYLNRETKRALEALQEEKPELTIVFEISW

With `C[C@@H]1C[C@H]2[C@@H]3CCC4=CC(=O)C=C[C@]4(C)[C@@]3(F)[C@@H](O)C[C@]2(C)[C@@]1(O)C(=O)CO` [DEXAMETHASONE], the inhibition result in [1] and in [2] was “Active” in each case. For the same compound, the inhibition entry in data set [3] and in data set [4] was “inactive” throughout. The outcome in the data set with Rattus norvegicus [5] was inactive. The Activity with Rattus norvegicus [6] is reported as 1.6%; in the data set on Rattus norvegicus [9], 6.7 ng/mg; in the data set on Rattus norvegicus [10] it was 2.2 pg/mg; in the data set with Rattus norvegicus [11], “Toxic”. Besides, the Activity_index with Rattus norvegicus [7] was 2. Further, the result in the data set on Rattus norvegicus [8] was Active.
